Source: ChEMBL document CHEMBL2040727, “Substituted thiazoles VI. Synthesis and antitumor activity of new 2-acetamido- and 2 or 3-propanamido-thiazole analogs” (2012)

Key:
Type in all cases: functional
LOX IMVI = assay: Growth inhibition of human LOXIMVI cells at 10 uM after 48 hrs by coulter counter analysis; conditions: read-out: GI
Procedure, shortened: (§1)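 Single-dose NCI 60-line panel screen of test compounds. Cells grown in RPMI 1640 with 10% FBS. Compounds dissolved in DMSO, then diluted in phosphate buffer saline (final DMSO below 1%). Wells run in duplicate at 6 × 10⁴ cells/ml. Controls held PBS and DMSO at matching dilutions. Incubation 48 h at 37 °C under humidified 5% CO2. Cells diluted tenfold in saline and counted by Coulter counter. Percent growth inhibition taken from mean-graph of treated-cell growth.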

IGROV-1 = assay: Growth inhibition of human IGROV1 cells at 10 uM after 48 hrs by coulter counter analysis; conditions: IGROV-1, 48 h, read-out: GI; procedure, shortened: as §1
SK-MEL-28 = assay: Growth inhibition of human SK-MEL-28 cells at 10 uM after 48 hrs by coulter counter analysis; conditions: SK-MEL-28, 48 h, read-out: GI; procedure, shortened: as §1
HCT-116 = assay: Growth inhibition of human HCT116 cells at 10 uM after 48 hrs by coulter counter analysis; conditions: HCT-116, 48 h, read-out: GI; procedure, shortened: as §1
OVCAR-3 = assay: Growth inhibition of human OVCAR3 cells at 10 uM after 48 hrs by coulter counter analysis; conditions: OVCAR-3, 48 h, read-out: GI; procedure, shortened: as §1
NCI-H460 = assay: Growth inhibition of human NCI-H460 cells at 10 uM after 48 hrs by coulter counter analysis; conditions: NCI-H460, 48 h, read-out: GI; procedure, shortened: as §1
CCRF-CEM = assay: Growth inhibition of human CCRF-CEM cells at 10 uM after 48 hrs by coulter counter analysis; conditions: read-out: GI; procedure, shortened: as §1
HL-60(TB) = assay: Growth inhibition of human HL-60(TB) cells at 10 uM after 48 hrs by coulter counter analysis; conditions: HL-60, 48 h, read-out: GI
Procedure, shortened: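 Cells grown in RPMI 1640 with 10% FBS. Compound was dissolved in DMSO and diluted in PBS (under 1% DMSO final), then added in duplicate wells to culture at 6 × 10⁴ cells/ml. PBS/DMSO vehicle controls were included. Incubated at 37 °C, humidified 5% CO₂, for 48 h. Cells were diluted 10-fold in saline and Coulter-counted. Single-dose NCI-60 screen, read as percent growth inhibition.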

BT-549 = assay: Growth inhibition of human BT549 cells at 10 uM after 48 hrs by coulter counter analysis; conditions: BT-549, 48 h, read-out: GI; procedure, shortened: as §1
HCC 2998 = assay: Growth inhibition of human HCC2998 cells at 10 uM after 48 hrs by coulter counter analysis; conditions: HCC 2998, 48 h, read-out: GI; procedure, shortened: as §1
SNB-75 = assay: Growth inhibition of human SNB75 cells at 10 uM after 48 hrs by coulter counter analysis; conditions: SNB-75, 48 h, read-out: GI
Procedure, shortened: (§2)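 Single-dose screen in the NCI 60 cell line panel. Cells grown in RPMI 1640 with 10% FBS. Compounds dissolved in DMSO and diluted in phosphate buffered saline, final DMSO under 1%. Duplicate wells seeded from culture at 6 × 10⁴ cells/ml. Incubated 48 h at 37 °C, humidified, 5% CO2. Cells diluted tenfold in saline and Coulter-counted. Percent growth inhibition computed against PBS/DMSO controls.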

ACHN = assay: Growth inhibition of human ACHN cells at 10 uM after 48 hrs by coulter counter analysis; conditions: read-out: GI; procedure, shortened: as §1
SK-MEL-2 = assay: Growth inhibition of human SK-MEL-2 cells at 10 uM after 48 hrs by coulter counter analysis; conditions: SK-MEL-2, 48 h, read-out: GI; procedure, shortened: as §1
EKVX = assay: Growth inhibition of human EKVX cells at 10 uM after 48 hrs by coulter counter analysis; conditions: read-out: GI; procedure, shortened: as §1
786-0 = assay: Growth inhibition of human 786-0 cells at 10 uM after 48 hrs by coulter counter analysis; conditions: 786-0, 48 h, read-out: GI; procedure, shortened: as §1
M14 = assay: Growth inhibition of human M14 cells at 10 uM after 48 hrs by coulter counter analysis; conditions: M14, 48 h, read-out: GI; procedure, shortened: as §1
SR = assay: Growth inhibition of human SR cells at 10 uM after 48 hrs by coulter counter analysis; conditions: read-out: GI; procedure, shortened: as §2
Malme-3M = assay: Growth inhibition of human MALME-3M cells at 10 uM after 48 hrs by coulter counter analysis; conditions: read-out: GI; procedure, shortened: as §1
T47D = assay: Growth inhibition of human T47D cells at 10 uM after 48 hrs by coulter counter analysis; conditions: read-out: GI; procedure, shortened: as §2
OVCAR-8 = assay: Growth inhibition of human OVCAR8 cells at 10 uM after 48 hrs by coulter counter analysis; conditions: OVCAR-8, 48 h, read-out: GI; procedure, shortened: as §1
CAKI-1 = assay: Growth inhibition of human Caki1 cells at 10 uM after 48 hrs by coulter counter analysis; conditions: CAKI-1, 48 h, read-out: GI; procedure, shortened: as §1
COLO 205 = assay: Growth inhibition of human COLO205 cells at 10 uM after 48 hrs by coulter counter analysis; conditions: COLO 205, 48 h, read-out: GI; procedure, shortened: as §1
NCI-H322M = assay: Growth inhibition of human NCI-H322M cells at 10 uM after 48 hrs by coulter counter analysis; conditions: read-out: GI; procedure, shortened: as §1
SNB-19 = assay: Growth inhibition of human SNB19 cells at 10 uM after 48 hrs by coulter counter analysis; conditions: SNB-19, 48 h, read-out: GI; procedure, shortened: as §1
NCI-H23 = assay: Growth inhibition of human NCI-H23 cells at 10 uM after 48 hrs by coulter counter analysis; conditions: NCI-H23, 48 h, read-out: GI; procedure, shortened: as §1
SF-539 = assay: Growth inhibition of human SF539 cells at 10 uM after 48 hrs by coulter counter analysis; conditions: SF-539, 48 h, read-out: GI; procedure, shortened: as §1
MOLT-4 = assay: Growth inhibition of human MOLT4 cells at 10 uM after 48 hrs by coulter counter analysis; conditions: MOLT-4, 48 h, read-out: GI; procedure, shortened: as §1
PC-3 = assay: Growth inhibition of human PC3 cells at 10 uM after 48 hrs by coulter counter analysis; conditions: PC-3, 48 h, read-out: GI; procedure, shortened: as §1
SN12C = assay: Growth inhibition of human SN12C cells at 10 uM after 48 hrs by coulter counter analysis; conditions: read-out: GI; procedure, shortened: as §1
MDA-MB-435 = assay: Growth inhibition of human MDA-MB-435 cells at 10 uM after 48 hrs by coulter counter analysis; conditions: MDA-MB-435, 48 h, read-out: GI; procedure, shortened: as §1
KM12 = assay: Growth inhibition of human KM12 cells at 10 uM after 48 hrs by coulter counter analysis; conditions: KM12, 48 h, read-out: GI; procedure, shortened: as §1
MDA-MB-468 = assay: Growth inhibition of human MDA-MB-468 cells at 10 uM after 48 hrs by coulter counter analysis; conditions: MDA-MB-468, 48 h, read-out: GI; procedure, shortened: as §1
MCF7 = assay: Growth inhibition of human MCF7 cells at 10 uM after 48 hrs by coulter counter analysis; conditions: MCF7, 48 h, read-out: GI; procedure, shortened: as §1
HOP-92 = assay: Growth inhibition of human HOP92 cells at 10 uM after 48 hrs by coulter counter analysis; conditions: HOP-92, 48 h, read-out: GI; procedure, shortened: as §1

SMILES	inhibition of growth at 10 µM (LOX IMVI) [%]	inhibition of growth at 10 µM (IGROV-1) [%]	inhibition of growth at 10 µM (SK-MEL-28) [%]	inhibition of growth at 10 µM (HCT-116) [%]	inhibition of growth at 10 µM (OVCAR-3) [%]	inhibition of growth at 10 µM (NCI-H460) [%]	inhibition of growth at 10 µM (CCRF-CEM) [%]	inhibition of growth at 10 µM (HL-60(TB)) [%]	inhibition of growth at 10 µM (BT-549) [%]	inhibition of growth at 10 µM (HCC 2998) [%]	inhibition of growth at 10 µM (SNB-75) [%]	inhibition of growth at 10 µM (ACHN) [%]	inhibition of growth at 10 µM (SK-MEL-2) [%]	inhibition of growth at 10 µM (EKVX) [%]	inhibition of growth at 10 µM (786-0) [%]	inhibition of growth at 10 µM (M14) [%]	inhibition of growth at 10 µM (SR) [%]	inhibition of growth at 10 µM (Malme-3M) [%]	inhibition of growth at 10 µM (T47D) [%]	inhibition of growth at 10 µM (OVCAR-8) [%]	also measured
CCOC(=O)c1sc(NC(=O)CCN2CCN(C)CC2)nc1C	15.5	< 10	< 10	< 10	< 10	< 10	96.2	< 10	< 10	< 10	< 10	< 10	< 10	15.9	< 10	< 10	20.3	< 10	< 10	< 10	inhibition of growth at 10 µM (CAKI-1): 12.5%; inhibition of growth at 10 µM (COLO 205): < 10%; inhibition of growth at 10 µM (NCI-H322M): < 10%; inhibition of growth at 10 µM (SNB-19): < 10%; inhibition of growth at 10 µM (NCI-H23): < 10%; inhibition of growth at 10 µM (SF-539): < 10%; inhibition of growth at 10 µM (MOLT-4): < 10%; inhibition of growth at 10 µM (PC-3): < 10%; inhibition of growth at 10 µM (SN12C): < 10%; inhibition of growth at 10 µM (MDA-MB-435): < 10%; inhibition of growth at 10 µM (KM12): < 10%; inhibition of growth at 10 µM (MDA-MB-468): 25.2%; inhibition of growth at 10 µM (MCF7): 16.3%; inhibition of growth at 10 µM (HOP-92): < 10%
CCOC(=O)c1sc(NC(=O)CCN2CCN(c3ccccc3)CC2)nc1C	< 10	< 10	< 10	< 10	< 10	< 10	< 10	< 10	< 10	< 10	< 10	< 10	< 10	< 10	< 10	< 10	< 10	12	< 10	< 10	inhibition of growth at 10 µM (CAKI-1): < 10%; inhibition of growth at 10 µM (COLO 205): < 10%; inhibition of growth at 10 µM (NCI-H322M): < 10%; inhibition of growth at 10 µM (SNB-19): < 10%; inhibition of growth at 10 µM (NCI-H23): < 10%; inhibition of growth at 10 µM (SF-539): < 10%; inhibition of growth at 10 µM (MOLT-4): < 10%; inhibition of growth at 10 µM (PC-3): < 10%; inhibition of growth at 10 µM (SN12C): < 10%; inhibition of growth at 10 µM (MDA-MB-435): < 10%; inhibition of growth at 10 µM (KM12): < 10%; inhibition of growth at 10 µM (MDA-MB-468): < 10%; inhibition of growth at 10 µM (MCF7): < 10%; inhibition of growth at 10 µM (HOP-92): 17.5%
